Screening results: PubChem, Johns Hopkins Ion Channel Center
RGS4 block: RGS4 inhibitors, primary screen, cell-based, HEK293 M3R inducible RGS4, calcium flux; 310,000 compounds, 0.45% hits; B-score at 10 µM; Fluo-4 calcium flux; hits give high values; triggered by carbachol at its EC20; Regulator of G-protein signaling 4 (Homo sapiens), P49798; AID 463165, 2010;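 active = B-score, a plate-corrected calcium signal, over three deviations above library mean, with baseline fluorescence within five deviations of library mean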;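 note: RGS4 expression induced by doxycycline in cells with stable M3 receptor; B-score is computed from the integrated fluorescence ratio over baseline after carbachol; higher B-score means a larger calcium signal and so more RGS4 inhibition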
Target sequence (P49798 whole entry, looked up): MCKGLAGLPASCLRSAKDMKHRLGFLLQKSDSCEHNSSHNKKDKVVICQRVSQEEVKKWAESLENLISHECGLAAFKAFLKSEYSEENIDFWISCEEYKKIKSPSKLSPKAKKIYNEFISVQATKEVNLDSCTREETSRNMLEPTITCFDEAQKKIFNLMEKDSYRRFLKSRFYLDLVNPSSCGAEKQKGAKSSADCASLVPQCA
RGS4 pot: RGS4 potentiators or activators, primary screen, cell-based, HEK293 M3R inducible RGS4, calcium flux | carbachol calcium flux Fluo4; hits give low values | B-score at 10 µM | 310,000 compounds, 0.92% hits | AID 463111, 2010;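 active = B-score of the integrated calcium signal more than 4 SD below the library mean, with starting fluorescence not abnormally high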;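 note: negative B-score means reduced calcium response which marks RGS4 activation or potentiation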
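test system = M3R-expressing HEK293 line, RGS4 induced by doxycycline | probe or stimulus = carbachol at ECmax as muscarinic agonist stimulus | timing = dye loading 30 min 37 °C, buffer rest 30 min RT | signal = calcium dye Fluo4 fluorescence | evaluation = B score from integrated fluorescence ratio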
MrgX1 PAM: positive allosteric modulators of MrgX1, primary screen, HEK293 cells, Fluo-4 calcium flux. B-score at 10 µM. FDSS; hits give high values. AID 588675, 2011. 310,000 compounds, 0.63% hits;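 active = plate-corrected calcium response at least 3 library SD above typical, normal starting fluorescence, not activating the receptor alone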;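 note: compound read alongside a low EC10 to EC30 dose of BAM8-22 agonist; peak minus trough fluorescence over baseline measured at the second addition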
Target sequence (Q96LB2 whole entry, looked up): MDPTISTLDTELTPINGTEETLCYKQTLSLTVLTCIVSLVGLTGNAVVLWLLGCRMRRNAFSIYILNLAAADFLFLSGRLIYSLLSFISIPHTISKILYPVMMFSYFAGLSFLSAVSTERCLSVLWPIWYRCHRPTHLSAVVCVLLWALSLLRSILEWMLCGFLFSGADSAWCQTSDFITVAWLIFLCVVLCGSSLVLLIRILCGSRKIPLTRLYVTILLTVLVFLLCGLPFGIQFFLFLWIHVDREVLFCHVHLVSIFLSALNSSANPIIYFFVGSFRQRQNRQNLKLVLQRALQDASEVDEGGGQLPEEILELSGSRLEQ
MrgX1 ag: agonists of human MrgX1 receptor, primary screen, HEK293 cells, Fluo-4 calcium flux; B-score at 10 µM; Fluo-4 calcium fluorescence, agonist mode; hits give high values; 310,000 compounds, 0.44% hits; AID 588627, 2011;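 active = calcium response B-score plate-corrected fluorescence ratio at least 3 library SD, with starting fluorescence B-score inside 5 SD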
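Assay system: MrgX1-expressing HEK293 cells / Amount: fifteen thousand cells per well / Doses: test compound in the initial addition of three / Timing: cells plated overnight, dye loaded 0.5 h 37 °C, 0.5 h room temperature / Technique: kinetic calcium dye fluorescence, Fluo-4 NW / Control set: positive and negative controls per plate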
MrgX1 antagonist: antagonists of human MrgX1 receptor, primary screen, HEK293 cells, Fluo-4 calcium flux; Mas-related G-protein coupled receptor member X1 (Homo sapiens), Q96LB2; BAM8-22 antagonism; hits give low values; B-score at 10 µM; 310,000 compounds, 1.3% hits;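 active = calcium-response B-score plate-corrected more than 3 library SD below zero, starting fluorescence within 5 deviations, no agonist response on first addition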;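 note: peak minus trough fluorescence over baseline after final BAM8-22 challenge near maximal dose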
RGS4 block valid: enhanced carbachol calcium response, M3R/RGS4 cells, RGS4 inhibitor project, cell-based, validation screen, HEK293 M3R/RGS4, calcium flux | shares compounds with RGS4 block | carbachol calcium Fluo-4 fluorescence; carbachol added at its EC20; 0 = buffer wells, 100 = carbachol control | calcium response, % at 10 µM | 1,700 compounds, 65% hits;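 active = duplicate-averaged calcium response above the buffer-only control mean plus 5 SD of those controls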;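 note: integrated fluorescence ratio F max minus min over baseline F0; higher response in RGS4-induced cells means RGS4 inhibition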
M3R Ca ctr: carbachol calcium response in non-induced M3R cells, confirmation, counter-screen for RGS4 inhibitor project, cell-based, HEK293 M3R; shares compounds with RGS4 block; carbachol calcium Fluo-4; submaximal (EC20) carbachol stimulus; buffer wells 0%, carbachol control wells 100%; activity (percent), % at 10 µM; 1,900 compounds, 20% hits; AID 493000, 2010; call rule not given here;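 note: RGS4 induction absent so cells express M3R without RGS4; higher means more calcium signal and flags a non-specific hit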
RGS4 inh ctr2: signal in non-induced cells without carbachol, RGS4 inhibitor counter-screen. HEK293 M3R/RGS4 non-induced, Fluo-4 calcium, no carbachol; normalised: buffer wells 0%, carbachol wells 100%. 1,900 compounds, 22% hits. shares compounds with RGS4 block. calcium response (agonist-mode artifact), % at 10 µM. AID 493001;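 active = duplicate-averaged calcium rise in uninduced cells above buffer wells' mean plus 5 SD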
Of the large screens only hits and unclear results are named; the others gave an inactive call (follow-up assays come after a bar, where shown). Only some compounds are listed: those with a hit (about 3.5% of all), similar ones and a draw of the others.

Cc1cccc(N2C(=O)/C(=C/c3cccnc3)SC2=S)c1	RGS4 block 4.89 | RGS4 block valid 19.0% | M3R Ca ctr 42.5% | RGS4 inh ctr2 inactive
COc1ccc(-c2cc(C(F)(F)F)n3nc(C(=O)NCc4ccco4)cc3n2)cc1	none | M3R Ca ctr inactive | RGS4 inh ctr2 inactive
CC(c1ccccc1)N1C(=O)/C(=C/c2ccncc2)SC1=S (centres undefined)	RGS4 block 7 | RGS4 block valid 6.5% | M3R Ca ctr 34% | RGS4 inh ctr2 inactive
CCN(CC)S(=O)(=O)c1cc(NC(=O)Cn2ncc(Cl)c(Cl)c2=O)ccc1C	none
Cc1ccc(NC(=O)CSc2nnc(-c3cc(C)[nH]n3)n2N)c(C)c1	none
CC(C)CC(=O)/C(=C\c1ccc(Cl)cc1Cl)n1cncn1	RGS4 block 6.8 (no result: MrgX1 PAM, MrgX1 ag, MrgX1 antagonist) | RGS4 block valid 16% | M3R Ca ctr inactive | RGS4 inh ctr2 20%
Cc1[nH]n(-c2ccc(Br)cc2)c(=O)c1C=Nc1ccc(S(=O)(=O)Nc2nccs2)cc1	RGS4 block 17.9 | RGS4 block valid 9.5% | M3R Ca ctr inactive | RGS4 inh ctr2 inactive
O=C(NC1CCSc2ccccc21)c1cccc(S(=O)(=O)N2CCOCC2)c1 (centres undefined)	none
Cc1cc(C(F)(F)F)c(C#N)c(SCC(=O)Nc2nc3ccccc3s2)n1	none
COc1ccc(-n2cccc2C=O)cc1	none
O=[N+]([O-])c1cc(Cl)c(O)c2ncccc12	RGS4 block 6.7 (no result: MrgX1 PAM, MrgX1 ag, MrgX1 antagonist) | RGS4 block valid 12% | M3R Ca ctr inactive | RGS4 inh ctr2 inactive
COc1ccc(OC)c(S(=O)(=O)N2CCCC(C(=O)N3CCCCCC3)C2)c1 (centres undefined)	none | RGS4 block valid inactive | M3R Ca ctr inactive | RGS4 inh ctr2 13.5%
CCc1nnc(NS(=O)(=O)c2ccc(N=Cc3c(C)[nH]n(-c4ccc(Cl)cc4)c3=O)cc2)s1	none | M3R Ca ctr inactive | RGS4 inh ctr2 inactive
Cc1nn2c(-c3ccccc3)ccnc2c1Br	none | RGS4 block valid inactive | M3R Ca ctr inactive | RGS4 inh ctr2 inactive
Cc1ccccc1OCc1nnc(SCC(=O)Nc2ccc3c(c2)oc2ccccc23)n1C	RGS4 block 5.1 | RGS4 block valid 14.5% | M3R Ca ctr inactive | RGS4 inh ctr2 inactive
CCOC(=O)N1CCN(C(=O)c2cc3n(n2)C(C(F)(F)F)CC(c2ccc4c(c2)OCO4)N3)CC1 (centres undefined)	none
CS(=O)(=O)c1ccc(C(=O)NCCN2C(=O)S/C(=C\c3cccnc3)C2=O)cc1[N+](=O)[O-]	RGS4 block 5.7 | RGS4 block valid 22% | M3R Ca ctr inactive | RGS4 inh ctr2 inactive
O=C(COC(=O)c1cccc([N+](=O)[O-])c1)c1ccc2c(c1)OCO2	none
Cc1ccccc1NCC(=O)N/N=C/c1c(C)c(C(=O)c2ccc(Cl)cc2)n2ccccc12	none | RGS4 block valid inactive | M3R Ca ctr inactive | RGS4 inh ctr2 31%
N/C(=N\c1nc(CSc2ccccn2)cc(=O)[nH]1)Nc1ccc(Cl)cc1Cl	none
CCCOc1ccc(/C=c2\sc3ncnn3c2=O)cc1	RGS4 block 5.75 | RGS4 block valid 9.0% | M3R Ca ctr 49.0% | RGS4 inh ctr2 13.5%
S=C1NC2=C(CCC/C2=C\c2ccccc2)C(c2ccccc2)N1 (centres undefined)	none
Cn1nc(C(=O)NCc2ccccc2Cl)c2c1-c1ccccc1S(=O)(=O)C2	none
C=C1C(=O)[C@@]23[C@H](O)C[C@@H]4C(C)(C)CC[C@H](O)[C@@]4(C)[C@@H]2CC[C@@H]1[C@H]3O	RGS4 block 4.9 | RGS4 block valid inactive | M3R Ca ctr inactive | RGS4 inh ctr2 inactive
Cc1ccc(S(=O)(=O)N2[C@@H](c3ccc(Cl)cc3)C(C(=O)O)=CC[C@H]2c2ccc3c(c2)OCO3)cc1	none (no result: RGS4 block, RGS4 pot)
COc1ccc(N2CCN(C(=O)COC(=O)c3ccc(C)o3)CC2)cc1	none
Cc1nn2c(-c3ccncc3)ccnc2c1Br	none | RGS4 block valid inactive | M3R Ca ctr inactive | RGS4 inh ctr2 inactive
O=C1Nc2ccccc2/C1=C/c1ccc([N+](=O)[O-])cc1	RGS4 block 8.12 | RGS4 block valid inactive | M3R Ca ctr 30.0% | RGS4 inh ctr2 inactive
CC(OC(=O)c1ccc(NS(=O)(=O)c2ccc3[nH]c(=O)[nH]c3c2)cc1)C(=O)Nc1ccc(Cl)cc1 (centres undefined)	none | RGS4 block valid inactive | M3R Ca ctr inactive | RGS4 inh ctr2 inactive
COc1ccc(C2(C)NC(=O)N(CC(=O)Nc3cccnc3Cl)C2=O)cc1 (centres undefined)	none
CC(=O)SC(C[N+](=O)[O-])c1cn(C(C)=O)c2ccccc12 (centres undefined)	RGS4 block 16, MrgX1 ag 39 | RGS4 block valid 63% | M3R Ca ctr 29% | RGS4 inh ctr2 34%
CC(=O)C1=C(C)OC(N)=C(C#N)C1c1cc2cccc(C)c2nc1Cl (centres undefined)	RGS4 block 6.8 | RGS4 block valid 22% | M3R Ca ctr 34% | RGS4 inh ctr2 inactive
COc1cccc(/C=C2\SC(=S)N(CCCC(=O)N(CCO)c3ccccc3)C2=O)c1	none
CCc1ccc(S(=O)(=O)Nc2ccc(O)c3ccccc23)cc1	RGS4 block 4.7 | RGS4 block valid 10% | M3R Ca ctr inactive | RGS4 inh ctr2 inactive
CCc1nc(CN(C)C(=O)C2CCC(=O)N(CCc3cccc(F)c3)C2)no1 (centres undefined)	none
COc1nc(N)nc(NC(=O)c2cccs2)c1N=O	RGS4 block 8.1 | RGS4 block valid 16% | M3R Ca ctr inactive | RGS4 inh ctr2 inactive
COc1ccc(/C(O)=C2/C(=O)C(=O)N(c3ccccn3)C2c2cccc(Cl)c2)cc1 (centres undefined)	none
Cc1cc(=O)[nH]c(SCC(=O)Nc2nc(-c3ccccc3)cs2)n1	none | M3R Ca ctr inactive | RGS4 inh ctr2 inactive
Cc1cccc(N2C(=O)/C(=C/c3ccccn3)SC2=S)c1	none
COCCN1CCC(CNCc2c(C(=O)N3CCCCC3)nc3c(C)cccn23)C1 (centres undefined)	none
CSCCC(=O)N1CCCC(N2CCN(c3cccc(C(F)(F)F)c3)CC2)C1 (centres undefined)	none
CCC1=CC(c2ccccc2)n2ncnc2N1 (centres undefined)	none
CCCNc1nc(C)cc(-c2cc(C(=O)NC3CCCC3)on2)n1	none
